Experiments:
UO-31 = test: Cytotoxicity against human UO31 cells assessed as cell growth at 10 uM after 48 hrs relative to control; format: functional; settings: UO-31, 48 h, read-out: Activity
How it was run: (§1)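 Submitted to the National Cancer Institute for a single-dose screen at 10 micromolar against 60 cancer cell lines. Growth is expressed relative to negative-control cultures.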

Malme-3M = test: Cytotoxicity against human MALME-3M cells assessed as cell growth at 10 uM after 48 hrs relative to control; format: functional; settings: read-out: Activity
How it was run: (§2)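 Run at the National Cancer Institute as a single-dose screen across its 60-cell-line cancer panel. Compound was tested at 10 micromolar, and growth was expressed as a percentage of negative-control cultures.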

M14 = test: Cytotoxicity against human M14 cells assessed as cell growth at 10 uM after 48 hrs relative to control; format: functional; settings: M14, 48 h, read-out: Activity; how it was run: as §2
NCI-H460 = test: Cytotoxicity against human NCI-H460 cells assessed as cell growth at 10 uM after 48 hrs relative to control; format: functional; settings: NCI-H460, 48 h, read-out: Activity; how it was run: as §2
MOLT-4 = test: Cytotoxicity against human MOLT4 cells after 48 hrs; format: functional; settings: MOLT-4, 48 h
T47D = test: Cytotoxicity against human T47D cells assessed as cell growth at 10 uM after 48 hrs relative to control; format: functional; settings: read-out: Activity; how it was run: as §1
TK-10 = test: Cytotoxicity against human TK10 cells assessed as cell growth at 10 uM after 48 hrs relative to control; format: functional; settings: TK-10, 48 h, read-out: Activity; how it was run: as §1
HL-60 = test: Cytotoxicity against human HL60 cells after 48 hrs; format: functional; settings: HL-60, 48 h
RPMI-8226 = test: Cytotoxicity against human RPMI8226 cells assessed as cell growth at 10 uM after 48 hrs relative to control; format: functional; settings: RPMI-8226, 48 h, read-out: Activity; how it was run: as §2
KM12 = test: Cytotoxicity against human KM12 cells assessed as cell growth at 10 uM after 48 hrs relative to control; format: functional; settings: KM12, 48 h, read-out: Activity; how it was run: as §2
SW-620 = test: Cytotoxicity against human SW620 cells assessed as cell growth at 10 uM after 48 hrs relative to control; format: functional; settings: SW-620, 48 h, read-out: Activity; how it was run: as §1
786-0 = test: Cytotoxicity against human 786-0 cells assessed as cell growth at 10 uM after 48 hrs relative to control; format: functional; settings: 786-0, 48 h, read-out: Activity; how it was run: as §2
A549 = test: Cytotoxicity against human A549 cells assessed as cell growth at 10 uM after 48 hrs relative to control; format: functional; settings: A549, 48 h, read-out: Activity; how it was run: as §2
UACC-257 = test: Cytotoxicity against human UACC257 cells assessed as cell growth at 10 uM after 48 hrs relative to control; format: functional; settings: UACC-257, 48 h, read-out: Activity; how it was run: as §1
K562 = test: Cytotoxicity against human K562 cells after 48 hrs; format: functional; settings: K562, 48 h
CAKI-1 = test: Cytotoxicity against human Caki1 cells assessed as cell growth at 10 uM after 48 hrs relative to control; format: functional; settings: CAKI-1, 48 h, read-out: Activity; how it was run: as §2
SK-MEL-5 = test: Cytotoxicity against human SK-MEL-5 cells assessed as cell growth at 10 uM after 48 hrs relative to control; format: functional; settings: SK-MEL-5, 48 h, read-out: Activity; how it was run: as §2
HCT-116 = test: Cytotoxicity against human HCT116 cells assessed as cell growth at 10 uM after 48 hrs relative to control; format: functional; settings: HCT-116, 48 h, read-out: Activity; how it was run: as §2
[1] = Cytotoxicity against human Hs578T cells assessed as cell growth at 10 uM after 48 hrs relative to control; format: functional; settings: Hs-578T, read-out: Activity; how it was run: as §2
HCC 2998 = test: Cytotoxicity against human HCC2998 cells assessed as cell growth at 10 uM after 48 hrs relative to control; format: functional; settings: HCC 2998, 48 h, read-out: Activity; how it was run: as §2
OVCAR-5 = test: Cytotoxicity against human OVCAR5 cells assessed as cell growth at 10 uM after 48 hrs relative to control; format: functional; settings: OVCAR-5, 48 h, read-out: Activity; how it was run: as §2
OVCAR-3 = test: Cytotoxicity against human OVCAR3 cells assessed as cell growth at 10 uM after 48 hrs relative to control; format: functional; settings: OVCAR-3, 48 h, read-out: Activity; how it was run: as §2
[2] = biological target: T1, Proteasome Macropain subunit MB1 (Homo sapiens, UniProt P28074); test: Inhibition of human 20S proteasome beta5 subunit using Suc-LLVY-AMC as substrate by fluorescence assay
T1 sequence (P28074 whole entry): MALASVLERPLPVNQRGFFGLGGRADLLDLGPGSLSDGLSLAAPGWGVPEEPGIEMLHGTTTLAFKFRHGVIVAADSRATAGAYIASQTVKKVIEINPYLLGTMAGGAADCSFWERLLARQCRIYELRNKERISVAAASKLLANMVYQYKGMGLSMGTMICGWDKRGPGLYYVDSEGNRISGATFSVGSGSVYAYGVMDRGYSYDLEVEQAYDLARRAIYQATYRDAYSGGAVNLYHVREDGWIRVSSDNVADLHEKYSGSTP

A498 = test: Cytotoxicity against human A498 cells assessed as cell growth at 10 uM after 48 hrs relative to control; format: functional; settings: A498, 48 h, read-out: Activity; how it was run: as §2
MCF7 = test: Cytotoxicity against human MCF7 cells assessed as cell growth at 10 uM after 48 hrs relative to control; format: functional; settings: MCF7, 48 h, read-out: Activity; how it was run: as §2
HL-60(TB) = test: Cytotoxicity against human HL-60(TB) cells assessed as cell growth at 10 uM after 48 hrs relative to control; format: functional; settings: HL-60, 48 h, read-out: Activity
How it was run: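 Run at the NCI as a single-dose screen: each compound at 10 micromolar across the 60-cancer-cell-line panel. Growth of each cell line in compound-containing media was expressed relative to negative-control cultures.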

[3] = Cytotoxicity against human RPMI-8226 cells after 48 hrs; format: functional; settings: RPMI-8226, 48 h
SR = test: Cytotoxicity against human SR cells after 48 hrs; format: functional
How it was run: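 Dose-dependent growth inhibition was assessed at the National Cancer Institute against its cancer cell line panel as a follow-up to the 10 micromolar single-dose screen.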

SK-MEL-28 = test: Cytotoxicity against human SK-MEL-28 cells assessed as cell growth at 10 uM after 48 hrs relative to control; format: functional; settings: SK-MEL-28, 48 h, read-out: Activity; how it was run: as §2
PC-3 = test: Cytotoxicity against human PC3 cells assessed as cell growth at 10 uM after 48 hrs relative to control; format: functional; settings: PC-3, 48 h, read-out: Activity; how it was run: as §2
BT-549 = test: Cytotoxicity against human BT549 cells assessed as cell growth at 10 uM after 48 hrs relative to control; format: functional; settings: BT-549, 48 h, read-out: Activity; how it was run: as §2
HOP-62 = test: Cytotoxicity against human HOP62 cells assessed as cell growth at 10 uM after 48 hrs relative to control; format: functional; settings: HOP-62, 48 h, read-out: Activity; how it was run: as §2
SK-OV-3 = test: Cytotoxicity against human SKOV3 cells assessed as cell growth at 10 uM after 48 hrs relative to control; format: functional; settings: SK-OV-3, 48 h, read-out: Activity; how it was run: as §2
NCI-H522 = test: Cytotoxicity against human NCI-H522 cells assessed as cell growth at 10 uM after 48 hrs relative to control; format: functional; settings: NCI-H522, 48 h, read-out: Activity; how it was run: as §2

SMILES	growth at 10 µM (UO-31)	growth at 10 µM (Malme-3M)	growth at 10 µM (M14)	growth at 10 µM (NCI-H460)	growth at 10 µM (T47D)	growth at 10 µM (TK-10)	growth at 10 µM (RPMI-8226)	growth at 10 µM (KM12)	growth at 10 µM (SW-620)	growth at 10 µM (786-0)	growth at 10 µM (A549)	growth at 10 µM (UACC-257)	growth at 10 µM (CAKI-1)	growth at 10 µM (SK-MEL-5)	growth at 10 µM (HCT-116)	growth at 10 µM [1]	growth at 10 µM (HCC 2998)	growth at 10 µM (OVCAR-5)	growth at 10 µM (OVCAR-3)	Ki [2]	further results
COC(=O)[C@@H](NC(=O)N[C@H](C(=O)N[C@H]1CCCCNC(=O)/C=C/[C@H](C(C)C)NC1=O)C(C)C)C(C)C	82.2%	29.9%	64.5%	28.9%	-31.7%	85.8%	15.2%	1.78%	30.3%	83.3%	42.1%	33.4%	103%	-4.25%	21.2%	4.52%	-0.39%	58.4%	-39.6%	2.12 µM	GI50 (MOLT-4): 4.73 µM; GI50 (HL-60): 5.41 µM; GI50 (K562): 6.12 µM; growth at 10 µM (A498): 43.2%; growth at 10 µM (MCF7): 42.8%; growth at 10 µM (HL-60(TB)): 27.2%; GI50 [3]: 3.97 µM; GI50 (SR): 5.13 µM; growth at 10 µM (SK-MEL-28): 30.2%; growth at 10 µM (PC-3): 62%; growth at 10 µM (BT-549): 5.44%; growth at 10 µM (HOP-62): 22.9%; growth at 10 µM (SK-OV-3): 47.5%
COC(=O)[C@@H](NC(=O)N[C@@H](Cc1ccccc1)C(=O)N[C@H]1CCCCNC(=O)/C=C/[C@H](C(C)C)NC1=O)C(C)C	94.7%	77%	86.6%	59.6%	-3.59%	93.6%	23.1%	30.5%	38.5%	97.5%	77.4%	58.5%	98.3%	34%	26.5%	40.9%	52.8%	104%	1.28%	0.95 µM	growth at 10 µM (A498): 104%; growth at 10 µM (NCI-H522): -43.8%; growth at 10 µM (MCF7): 43.8%; growth at 10 µM (HL-60(TB)): 62.5%; growth at 10 µM (SK-MEL-28): 52.1%; growth at 10 µM (PC-3): 75%; growth at 10 µM (BT-549): 29.6%; growth at 10 µM (HOP-62): 84.4%; growth at 10 µM (SK-OV-3): 101%
COC(=O)[C@@H](NC(=O)N[C@@H](Cc1ccccc1)C(=O)N[C@H]1CCCCNC(=O)/C=C/[C@H](Cc2ccccc2)NC1=O)C(C)C	89.6%	-0.39%	53.9%	35.6%	8.25%	75%	7.17%	7.99%	23.1%	71.8%	68.6%	16.4%	106%	18.6%	11.6%	24.9%	5.56%	87%	-36.7%	0.447 µM	GI50 (MOLT-4): 3.32 µM; GI50 (HL-60): 4.34 µM; GI50 (K562): 14.6 µM; growth at 10 µM (A498): 40.7%; growth at 10 µM (NCI-H522): -37%; growth at 10 µM (MCF7): 37.4%; growth at 10 µM (HL-60(TB)): 20.9%; GI50 [3]: 2.72 µM; GI50 (SR): 2.78 µM; growth at 10 µM (SK-MEL-28): 33.3%; growth at 10 µM (PC-3): 73.2%; growth at 10 µM (BT-549): 3.25%; growth at 10 µM (HOP-62): 51.6%; growth at 10 µM (SK-OV-3): 61.1%
